This is one part of a sample in which hits are shown more often than they occur.
Pf Dd2 growth = P. falciparum Dd2 growth inhibitors, primary screen, SYBR Green fluorescence, single dose replicates; activity change, % at 10 µM; 2.3% of 94,000 active; AID 1159554, 2015; 72 h; stronger effect = lower value; in the data active means activity change below about -80%
IDH1 R132H inh = inhibitors of IDH1 R132H reductase, primary screen, biochemical, plate reader, single point. Isocitrate dehydrogenase [NADP] cytoplasmic (Homo sapiens), O75874. diaphorase/resazurin fluorescence, 60 min. inhibition, % at 10 µM. 0.18% of 70,000 active. AID 624101, 2012; in the data active means inhibition above about 34%;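 further: 0% = DMSO and 100% = no enzyme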
Target sequence (O75874 whole entry R132H): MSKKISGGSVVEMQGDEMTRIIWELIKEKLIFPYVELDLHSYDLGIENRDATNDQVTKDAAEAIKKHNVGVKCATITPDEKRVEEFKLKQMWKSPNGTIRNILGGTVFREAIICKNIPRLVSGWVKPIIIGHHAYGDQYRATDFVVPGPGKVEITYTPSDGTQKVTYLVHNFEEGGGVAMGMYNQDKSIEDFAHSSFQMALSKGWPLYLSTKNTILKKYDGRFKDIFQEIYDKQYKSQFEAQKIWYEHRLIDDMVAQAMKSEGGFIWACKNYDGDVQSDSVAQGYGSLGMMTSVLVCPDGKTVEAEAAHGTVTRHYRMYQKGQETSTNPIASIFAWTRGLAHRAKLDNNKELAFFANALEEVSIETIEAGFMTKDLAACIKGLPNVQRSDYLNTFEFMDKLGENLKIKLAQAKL
KDM4C inh = inhibitors of GASC-1 (KDM4C) histone demethylase, primary screen, biochemical, single concentration HTS; GST-KDM4C 2-372, H3K9me3 peptide, LANCE TR-FRET; inhibition, % at 12.5 µM; 0.15% of 96,000 active;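 active means mean replicate inhibition above about 25%, with at least 55% of replicates also reaching it, limit read from the data, passing the limit was not always enough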
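Test system: N-terminal GST-fused human GASC-1 (KDM4C) fragment, residues 2-372; quantity: GASC-1 enzyme at 10 nM final in reaction; dosing: single dose; schedule: 30 min demethylation and 1 h detection at room temperature; signal: LANCE TR-FRET, excitation 340 nm, emissions 618 and 671 nm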
Active calls of the source: *; ? = inconclusive; / = not tested or not shown.

SMILES	Pf Dd2 growth	IDH1 R132H inh	KDM4C inh
C[C@@H]1CCCCO[C@H](CN(C)C(=O)C2CCCCC2)[C@@H](C)CN([C@@H](C)CO)C(=O)c2cc(NC(=O)Nc3cccc4ccccc34)ccc2O1	-92*	-1	-1
CN(Cc1nc(-c2ccccc2)no1)S(=O)(=O)c1ccc(Br)cc1	/	-1	/
C[C@H]1CN([C@@H](C)CO)C(=O)c2cc(C#Cc3cccc(F)c3)cnc2O[C@@H]1CN(C)C(=O)c1ccccc1F	?	0	-1
C[C@@H]1CN([C@@H](C)CO)C(=O)c2cc(NC(=O)C3CC3)ccc2O[C@H]1CN(C)CC1CCCCC1	-89*	0	1
OC(COc1ccc2ccccc2c1Br)Cn1cnc2ccccc21 (stereo not given)	/	0	/
C[C@@H]1CCCCO[C@H](CN(C)S(=O)(=O)c2ccc(Cl)cc2)[C@H](C)CN([C@@H](C)CO)C(=O)c2cc(NC(=O)Nc3cccc4ccccc34)ccc2O1	-80	1	-1
CCC(=O)N1[C@@H]2Cn3c(ccc(-c4cccnc4)c3=O)[C@H]1[C@@H](C(=O)NC1CCC1)[C@@H]2CO	10	/	1
COc1ccc(NC(=O)Nc2cccc3c2O[C@H](CN(C)Cc2ccc(C(=O)Nc4ccccc4N)cc2)[C@H](C)CN([C@H](C)CO)C3=O)cc1	-93*	/	-3
C[C@H]1CN([C@@H](C)CO)C(=O)c2cccc(NC(=O)Nc3ccc4c(c3)OCO4)c2O[C@@H]1CN(C)Cc1ccc(C(=O)O)cc1	0	/	4
CCN(C[C@@H]1[C@H](c2ccccc2)[C@@H](CO)N1C(C)=O)C(=O)c1ccccn1	13	/	-1
C[C@H](CO)N1C[C@H](C)[C@H](CN(C)C(=O)C2CC2)Oc2cc(C#Cc3ccncc3)ccc2S1(=O)=O	-56	-4	1
C/C=C/c1ccc(C2[C@H]3CNC[C@@H]2N3Cc2ccc3c(c2)OCO3)cc1 (stereo not given in full)	-28	/	0
COc1ccc(C#Cc2cccc(-c3nc(C(=O)N[C@@H]4CCN(Cc5ccccc5)C4)cc4c3[C@@H](CCO)N(S(=O)C(C)(C)C)C4)c2)cc1OC (stereo not given in full)	-88*	/	/
C[C@@H]1CN([C@H](C)CO)C(=O)Cc2cc(NC(=O)C3CCCCC3)ccc2O[C@H]1CN(C)C(=O)Nc1ccc(C(F)(F)F)cc1	6	0	-1
C[C@@H]1CN([C@H](C)CO)C(=O)c2cc(NC(=O)CCCCCC(=O)Nc3ccccc3N)ccc2O[C@@H]1CN(C)Cc1ccc(Cl)c(Cl)c1	-47	/	-3
O=C(O)c1cc(NC(=O)C2CC=CCC2C(=O)O)ccc1Cl (stereo not given)	/	-1	/
C[C@@H](O)C#Cc1ccc([C@H]2[C@@H](CO)N3CCCCN(C(=O)c4cccc(F)c4)C[C@@H]23)cc1	35	/	-1
C[C@@H]1CCCCO[C@H](CN(C)Cc2ccc(Cl)c(Cl)c2)[C@@H](C)CN([C@@H](C)CO)C(=O)c2cc(NC(=O)Nc3ccc(C(F)(F)F)cc3)ccc2O1	-86*	/	0
COc1cccc(-c2ccc3c(c2)[C@H]2[C@H](CCN2C(=O)C2CCCC2)[C@@H](CO)N3)c1	-83*	/	2
C[C@@H]1CN([C@H](C)CO)C(=O)c2cccc(NC(=O)CCCCCC(=O)Nc3ccccc3N)c2O[C@@H]1CN(C)Cc1ccc(-c2ccccc2)cc1	-89*	0	8
CC(C)NC(=O)N(C)C[C@@H]1Oc2cc(Br)ccc2S(=O)(=O)N([C@H](C)CO)C[C@@H]1C	5	-3	-1
C/C=C/c1ccc2c(c1)[C@H]1[C@H](CCN1S(=O)(=O)c1cccc(F)c1)[C@@H](CO)N2	-93*	/	-1
COc1ccc(CN(C)C[C@H]2Oc3ccc(NC(=O)C4CC4)cc3CC(=O)N([C@@H](C)CO)C[C@@H]2C)cc1	2	2	0
CCOc1ccc2nc(SCC(=O)Nc3ccc4c(c3)OCCO4)sc2c1	/	0	/
CC(C)C#Cc1ccc2c(c1)O[C@@H](CN(C)C(=O)c1cccc(F)c1)[C@H](C)CN([C@@H](C)CO)S2(=O)=O	-64	6	-1
C[C@@H]1CN([C@@H](C)CO)C(=O)c2cc(C#Cc3ccccc3F)cnc2O[C@H]1CN(C)C(=O)Cc1ccncc1	-24	0	2
COCC(=O)Nc1ccc2c(c1)C(=O)N(C)[C@H]1CC[C@@H](CC(=O)NC3Cc4ccccc4C3)O[C@@H]1CO2	7	/	4
Cc1ccccc1S(=O)(=O)N(C)C[C@H]1OCc2ccccc2-c2ccccc2C(=O)N([C@H](C)CO)C[C@@H]1C	-19	-5	-1
